Assay results taken from ChEMBL document CHEMBL4261611, “Identification of steroidal derivatives inhibiting the transformations of allopregnanolone and estradiol by 17β-hydroxysteroid dehydrogenase type 10” (Bioorg Med Chem Lett, 2018).
Calls of active or inactive are those of the source. The rule behind the calls is not given here.

Assays:
[1] = target: T1, 3-hydroxyacyl-CoA dehydrogenase type-2 (Mus musculus) (UniProt O08756); test: Inhibition of recombinant mouse full-length 17beta-HSD10 (2 to 261 residues) assessed as reduction in transformation of [14C]-E2 to E1 at 300 uM after 48 hrs in presence of 1 mM NAD+ cofactor by liquid scintillation counting method relative to control
T1 sequence (whole entry): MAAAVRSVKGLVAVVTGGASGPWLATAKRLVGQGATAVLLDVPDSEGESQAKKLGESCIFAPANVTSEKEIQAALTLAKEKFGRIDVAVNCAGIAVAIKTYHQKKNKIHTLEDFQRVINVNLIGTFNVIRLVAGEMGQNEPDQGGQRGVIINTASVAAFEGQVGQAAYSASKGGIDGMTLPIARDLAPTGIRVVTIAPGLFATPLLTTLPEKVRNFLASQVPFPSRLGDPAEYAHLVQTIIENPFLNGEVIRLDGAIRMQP
In short: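 Single-concentration screen at 300 μM inhibitor. Purified 17β-HSD10 (400 ng/mL), 1 mM NAD⁺, 1 μM [¹⁴C]-E2/E2 (1:9), 48 h incubation. E2-to-E1 conversion was measured and inhibition expressed relative to uninhibited transformation. Results are mean ± SEM.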

[2] = target: T1, 3-hydroxyacyl-CoA dehydrogenase type-2 (Mus musculus); test: Inhibition of recombinant mouse full-length 17beta-HSD10 (2 to 261 residues) assessed as reduction in transformation of [14C]-E2 to E1 at 100 uM after 48 hrs in presence of 1 mM NAD+ cofactor by liquid scintillation counting method
[3] = target: T1, 3-hydroxyacyl-CoA dehydrogenase type-2 (Mus musculus); test: Inhibition of recombinant mouse full-length 17beta-HSD10 (2 to 261 residues) assessed as reduction in transformation of [3H]-ALLOP to 5alpha-DHP at 100 uM after 48 hrs in presence of 1 mM NAD+ cofactor by liquid scintillation counting method relative to control
In short: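 Screen at 100 μM inhibitor, 48 h, with 400 ng/mL purified enzyme, 1 mM NAD⁺ and 1 μM [³H]-ALLOP/ALLOP (1:99). ALLOP-to-5α-DHP conversion was expressed as % inhibition versus the no-inhibitor transformation. Results are mean ± SEM.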

[4] = Octanol/water partition co-efficient, log P of the compound; assay type: physicochemical
In short: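 Octanol/water partition coefficient calculated in silico, not measured.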

[5] = target: T2, 3-hydroxyacyl-CoA dehydrogenase type-2 (Mus musculus, UniProt O08756); test: Inhibition of recombinant mouse full-length 17beta-HSD10 (2 to 261 residues) assessed as reduction in transformation of [3H]-ALLOP to 5alpha-DHP after 48 hrs in presence of 1 mM NAD+ cofactor by liquid scintillation counting method
T2 sequence (O08756 whole entry): T1 sequence (whole entry)
In short: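 Purified 17β-HSD10 (400 ng/mL), 1 mM NAD⁺, 1 μM [³H]-ALLOP/ALLOP (1:99), 48 h incubation. Oxidation to 5α-DHP was measured over a range of inhibitor concentrations to build inhibition curves and estimate IC50. Results are mean ± SEM.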

[6] = target: T2, 3-hydroxyacyl-CoA dehydrogenase type-2; test: Inhibition of recombinant mouse full-length 17beta-HSD10 (2 to 261 residues) assessed as reduction in transformation of [14C]-E2 to E1 after 48 hrs in presence of 1 mM NAD+ cofactor by liquid scintillation counting method
In short: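 Purified 17β-HSD10 at 400 ng/mL with 1 mM NAD⁺ and substrate [¹⁴C]-E2/E2 (1:9) at 1 μM total, incubated 48 h. E2-to-E1 oxidation was followed with radiolabel. Percent inhibition over a dose range was used for dose-response curves and IC50 estimation. Results are mean ± SEM.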

[7] = Solubility of the compound at 600 to 1000 uM; assay type: physicochemical
[8] = Blood-brain transfer coefficient in mouse administered via perfusion; assay type: ADME, tissue-based; conditions: in vivo, other
[9] = Effect on mouse brain penetration assessed as [14C]-sucrose uptake administered via perfusion; assay type: ADME, tissue-based; conditions: in vivo

Row | SMILES | inhibition [1] | inhibition [2] | inhibition [3] | logP [4] | IC50 [5] | IC50 [6] | solubility [7] | Kin [8] | Activity [9]
1 | C[C@]12CC[C@](O)(CN3CCN(C(=S)NCc4cccc(C(F)(F)F)c4)CC3)C[C@@H]1CC[C@@H]1[C@@H]2CC[C@]2(C)C(=O)CC[C@@H]12 | 8.5% | inactive | 34.2% | 3.85 |  |  |  |  | 
2 | C#C[C@]1(O)CC[C@H]2[C@@H]3CC[C@H]4C[C@@](O)(CN5CCN(Cc6cccc(OC)c6)CC5)CC[C@]4(C)[C@H]3CC[C@@]21C | 44.5% | inactive | 20% | 4.93 |  |  |  |  | 
3 | COc1cccc(CN2CCN(C[C@@]3(O)CC[C@@]4(C)[C@@H](CC[C@@H]5[C@@H]4CC[C@]4(C)C(=O)C(C)(C)C[C@@H]54)C3)CC2)c1 | 24.6% | inactive | 11.1% | 5.57 |  |  |  |  | 
4 | C[C@]12CC[C@](O)(CN3CCN(Cc4cnc5ccccc5c4)CC3)C[C@@H]1CC[C@@H]1[C@@H]2CC[C@]2(C)C(=O)CC[C@@H]12 | 36.1% | inactive | 15.2% | 4.58 |  |  |  |  | 
5 | COc1cc(CN2CCN(C[C@@]3(O)CC[C@@]4(C)[C@@H](CC[C@@H]5[C@@H]4CC[C@]4(C)C(=O)CC[C@@H]54)C3)CC2)ccc1C | 31% | inactive | 12.5% | 4.72 |  |  |  |  | 
6 | C[C@]12CC[C@@H]3c4ccc(O)cc4CC[C@H]3[C@@H]1CC[C@@H]2O [ESTRADIOL] |  |  |  |  | 770 µM | 155 µM |  |  | 
7 | CCN(C)S(=O)(=O)N1CCN(C[C@@]2(O)CC[C@@]3(C)[C@@H](CC[C@@H]4[C@@H]3CC[C@]3(C)C(=O)CC[C@@H]43)C2)CC1 | 10.2% | inactive | 0% | 2.97 |  |  |  |  | 
8 | COc1cccc(CN2CCN(C[C@@]3(O)CC[C@@]4(C)[C@@H](CC[C@@H]5[C@@H]4CC[C@]4(C)[C@H](O)CC[C@@H]54)C3)CC2)c1 | 31.7% | inactive | 41.7% | 4.67 | 235 µM | 610 µM |  |  | 
9 | CC(=O)c1cccc(C(=O)N2CCN(C[C@@]3(O)CC[C@@]4(C)[C@@H](CC[C@@H]5[C@@H]4CC[C@]4(C)C(=O)CC[C@@H]54)C3)CC2)c1 |  | inactive | 5% | 3.85 |  |  |  |  | 
10 | COc1cccc(CN2CCN(C[C@@]3(O)CC[C@@]4(C)[C@@H](CC[C@@H]5[C@@H]4CC[C@@]4(C)[C@H]5CCC4(F)F)C3)CC2)c1 | 13.3% | inactive | 38.6% | 5.57 |  |  | Insoluble |  | 
11 | COc1cccc(CN2CCN(C[C@@]3(O)CC[C@@]4(C)[C@@H](CC[C@@H]5[C@@H]4CC[C@@]4(C)[C@H]5CC[C@]4(C)O)C3)CC2)c1 | 22.6% | inactive | 21.9% | 5.06 |  |  |  |  | 
12 | CN1C(=O)CN=C(c2ccccc2)c2cc(Cl)ccc21 [DIAZEPAM] |  |  |  |  |  |  |  | 50 to 60 µL/s/g | 
13 | CN(C)S(=O)(=O)c1ccc(NC(=S)N2CCN(C[C@@]3(O)CC[C@@]4(C)[C@@H](CC[C@@H]5[C@@H]4CC[C@]4(C)C(=O)CC[C@@H]54)C3)CC2)cc1 | 0.3% | inactive | 13.3% | 3.32 |  |  |  |  | 
14 | COc1cccc(CN2CCN(C[C@@]3(O)CC[C@@]4(C)[C@@H](CC[C@@H]5[C@@H]4CC[C@]4(C)C(=O)CC[C@@H]54)C3)CC2)c1 | 30% | inactive | 14.7% | 4.43 | 985 µM | 710 µM |  | 13.8 to 32.7 µL/s/g | Non-Toxic
15 | COc1cccc(CN2CCN(C[C@@]3(O)CC[C@@]4(C)[C@@H](CC[C@@H]5[C@@H]4CC[C@]4(C)[C@@H](O)CC[C@@H]54)C3)CC2)c1 | 13.7% | inactive | 0% | 4.67 |  |  |  |  | 
16 | C[C@]12CC[C@](O)(CN3CCN(C(=O)c4ccc(C(=O)c5ccccc5)cc4)CC3)C[C@@H]1CC[C@@H]1[C@@H]2CC[C@]2(C)C(=O)CC[C@@H]12 | 58.8% | inactive | 8% | 4.99 |  |  |  |  | 
17 | C[C@]12CC[C@](O)(CN3CCN(C(=O)c4ccc(-c5ccccc5)cc4)CC3)C[C@@H]1CC[C@@H]1[C@@H]2CC[C@]2(C)C(=O)CC[C@@H]12 | 29.4% | inactive | 19.3% | 5.3 |  |  |  |  | 
18 | Cc1cc(C)cc(C(=O)N2CCN(C[C@@]3(O)CC[C@@]4(C)[C@@H](CC[C@@H]5[C@@H]4CC[C@]4(C)C(=O)CC[C@@H]54)C3)CC2)c1 |  | inactive | 1.5% | 4.86 |  |  |  |  | 
